In ChEMBL document CHEMBL4513216, “Probing the Open Global Health Chemical Diversity Library for Multistage-Active Starting Points for Next-Generation Antimalarials” (ACS Infect Dis, 2020):

Experiment: Toxicity liver stage against HepG2, at 10uM
Type: cell-based
Design: test concentration 10 uM, cell line HepG2-A16-CD81EGFP
Settings: human, HepG2-A16-CD81EGFP cells; read-out: INHIBITION
Outline: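 Uninfected HepG2-A16-CD81EGFP cells, 3 × 10^3 per well, 1536-well, plated on prespotted compound at 10 μM final, parasite-free screening media added to match infected plates; puromycin 10 μM positive, DMSO 0.5% negative; run in parallel with 48 h PbLuc assay at 37 °C, 5% CO2; viability by CellTiter-Glo luminescence, normalized to controls.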

| Compound | cytotoxicity at 10 µM |
| --- | --- |
| Cc1occc1CNC(=O)NCCN(C)C1CCCC1 | -19.5% |
| O=C(c1cc(-n2cnnn2)ccc1Cl)N1CCCCCC1 | 5.56% |
| COCCCN(Cc1ccc(F)cc1Cl)C1CCS(=O)(=O)C1 (stereo unspecified) | 13.7% |
| CN(C)Cc1ccnc(C2CN(CCCc3ccccc3)CCO2)n1 (stereo unspecified) | -6.36% |
| CC(=O)N1CCC(C(=O)N2CCCC(Cc3ccccn3)C2)CC1 (stereo unspecified) | 6.97% |
| CCC(CC)C(=O)n1ccn(S(=O)(=O)c2ccc(C)cc2)c1=O | 11.5% |
| Cc1ccccc1-n1cc(CNC(=O)CC2C(=O)NCCN2C)cn1 (stereo unspecified) | 2.4% |
| CSCC(CCO)NC(=O)Nc1cc(Br)ccc1C (stereo unspecified) | -11.1% |
| O=C(NC1CC2(CCN(CCO)CC2)Oc2ccccc21)c1csnn1 (stereo unspecified) | -101% |
| CCC(=O)NC1CCCN(C(=O)Nc2cc(-c3ccccc3)on2)C1 (stereo unspecified) | 6.64% |
| CN(C(=O)CSc1ncc[nH]1)C1CC1 | 7.97% |
| COc1ccccc1C(=O)N(C)Cc1nnc2ccccn12 | -2.45% |
| CC(C)n1[nH]c(=O)c2c1NC(=O)CC2c1ccc(S(C)(=O)=O)cc1 (stereo unspecified) | -2.28% |
| Cc1nc(C2CCCN2CCOCC2CC2)no1 (stereo unspecified) | -4.56% |
| COC1CCN(S(=O)(=O)N2CCCC2c2ccco2)CC1 (stereo unspecified) | 11% |
| Cc1cccc2nc(CNC(=O)N3CCC(OCC4CC4)CC3)cn12 | -2.02% |
| c1nc(N2CCOCC2)ncc1-c1cncn1CCCN1CCCCC1 | -7.08% |
| O=S(=O)(N(Cc1ccccn1)C1CC1)N1CCCC1c1ccco1 (stereo unspecified) | -3.73% |
| Cc1ccc(N2CC3(COCCN(Cc4nccs4)C3)OCC2=O)s1 (stereo unspecified) | -13.5% |
| CCOCCN1CCN(c2ncccc2C#N)CC1CC (stereo unspecified) | 5.94% |
| CC1COCCN1C(=O)NCCn1ccnc1 (stereo unspecified) | -50.4% |
| CN(Cc1ccc2c(c1)OCO2)Cc1cscn1 | -11.1% |
| Cc1ncc2c(n1)CCN(CCCc1nc3ccccc3o1)C2 | -18.7% |

| Compound | cytotoxicity at 10 µM |
| --- | --- |
| CCc1cccc(NC(=O)N2CCn3cnc(COC)c3C2)c1 | 5.35% |
| Cc1ccc(Sc2ccc(N3CCC(C(=O)O)CC3)nn2)cc1 | -0.0154% |
| Cc1ccccc1CN1CCN(c2ncnc3c2NC(=O)CN3)CC1 | 6.78% |
| Cc1cc(C(C)(O)CNC(=O)C2(C)CCCC2)c(C)o1 (stereo unspecified) | -4.88% |
| CSc1cccc(NC(=O)N2CCC3(CCC(=O)N(C4CC4)C3)CC2)c1 | 9.27% |
| CN1CCOC(CNCc2c(Cl)nc3ccccn23)C1 (stereo unspecified) | -0.0638% |
| CCOC(C)c1nc(CN2CCC(C3OCCO3)CC2)cs1 (stereo unspecified) | -1.91% |
| C1CC(CN2C[C@@H]3CC[C@H]2CN(Cc2nnc(C4CC4)o2)C3)C1 | 1.19% |
| CC(C)(C)c1coc([C@@H]2COCCN2Cc2ncc[nH]2)n1 | 2.61% |
| Cc1ccoc1C(=O)NC1CCN(CC(=O)N(C)c2ccccc2)CC1 | -2.93% |
| O=C(NCCc1coc(-c2ccccc2)n1)NC1CC1 | -18.5% |
| COc1ccccc1CNC(=O)C1=NN(c2ccc(C)cc2)C(=O)CN1 | 25.1% |
| CN1CCC(N2CCOC[C@H]2c2nc(-c3ccncc3)c[nH]2)CC1 | -5.15% |
| Cc1cccc(CN2C(=O)CCC23CCN(C(=O)NC(C)C)CC3)n1 | 5% |
| O=C1CCCCCN1Cc1nc(C2(c3ccc(F)cc3)CCOC2)no1 (stereo unspecified) | 21.1% |
| CN(C)CC(C)(C)Cn1cnc(-c2ccccc2)c1-c1ccncc1 | 4.19% |
| COCCN1CC[C@@H]2O[C@@H](COCC(=O)N3CCCC3)CC[C@@H]21 | -18.1% |
| Fc1ccc(CN2CCCC(c3nccnc3-n3ccnc3)C2)cc1 (stereo unspecified) | -20.4% |
| Cc1cc(C)n(Cc2cccc(C(=O)NCCSCC(C)(C)O)c2)n1 | -6.93% |
| CC1CN(CCc2ccccn2)CCN1c1ccc2nncn2n1 (stereo unspecified) | -3.43% |
| c1csc(-c2noc(CNC3CCc4ncnn4C3)n2)c1 (stereo unspecified) | -9.3% |
| CN(C)C(=O)N1CC2(CCOCC2)c2cc(NS(=O)(=O)C3CC3)ccc21 | -7.15% |
| COCCN1CC[C@@H](OC)[C@@H]1Cc1ccccc1 | 4.9% |
